For test [1], the target named is T1, Integrin alpha-IIb/beta-3 (Homo sapiens, UniProt P08514+P05106). Kind of test: Inhibition of 17.5 uM ADP-induced platelet aggregation of human platelet-rich plasma. Put shortly:
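Aggregation of human platelets in platelet-rich plasma. Values are the average of at least 3 determinations.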

The target in test [2] is T1, Integrin alpha-IIb/beta-3. Briefly: Inhibition of thrombin-induced platelet aggregation assay at 20 uM.

Molecules are shown by their SMILES.

Drawing on BindingDB's records for doi:10.1021/jm960652r (Genentech, 1997), this text covers IC50 for 7 molecules.

T1 sequence (P05106 27-788 limits assumed): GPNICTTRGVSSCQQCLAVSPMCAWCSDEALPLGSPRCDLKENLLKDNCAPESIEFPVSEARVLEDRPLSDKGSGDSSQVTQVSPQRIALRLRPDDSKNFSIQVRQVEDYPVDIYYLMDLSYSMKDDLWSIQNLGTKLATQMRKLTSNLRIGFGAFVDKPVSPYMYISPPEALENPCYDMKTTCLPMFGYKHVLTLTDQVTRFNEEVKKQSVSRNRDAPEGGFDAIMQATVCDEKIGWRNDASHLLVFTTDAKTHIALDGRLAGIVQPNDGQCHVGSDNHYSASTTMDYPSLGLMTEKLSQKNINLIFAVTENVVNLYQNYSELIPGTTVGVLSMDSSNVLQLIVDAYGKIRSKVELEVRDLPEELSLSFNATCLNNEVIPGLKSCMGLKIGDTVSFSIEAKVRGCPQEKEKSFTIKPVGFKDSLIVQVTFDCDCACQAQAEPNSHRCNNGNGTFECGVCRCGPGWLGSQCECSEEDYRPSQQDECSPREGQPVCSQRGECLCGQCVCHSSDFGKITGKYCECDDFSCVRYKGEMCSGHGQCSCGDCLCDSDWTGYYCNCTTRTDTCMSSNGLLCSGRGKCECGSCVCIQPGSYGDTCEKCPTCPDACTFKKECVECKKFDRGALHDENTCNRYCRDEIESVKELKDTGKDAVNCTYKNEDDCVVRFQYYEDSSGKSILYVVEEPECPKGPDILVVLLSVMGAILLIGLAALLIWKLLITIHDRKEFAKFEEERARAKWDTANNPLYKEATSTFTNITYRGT
T1 sequence (P08514 32-887 limits assumed): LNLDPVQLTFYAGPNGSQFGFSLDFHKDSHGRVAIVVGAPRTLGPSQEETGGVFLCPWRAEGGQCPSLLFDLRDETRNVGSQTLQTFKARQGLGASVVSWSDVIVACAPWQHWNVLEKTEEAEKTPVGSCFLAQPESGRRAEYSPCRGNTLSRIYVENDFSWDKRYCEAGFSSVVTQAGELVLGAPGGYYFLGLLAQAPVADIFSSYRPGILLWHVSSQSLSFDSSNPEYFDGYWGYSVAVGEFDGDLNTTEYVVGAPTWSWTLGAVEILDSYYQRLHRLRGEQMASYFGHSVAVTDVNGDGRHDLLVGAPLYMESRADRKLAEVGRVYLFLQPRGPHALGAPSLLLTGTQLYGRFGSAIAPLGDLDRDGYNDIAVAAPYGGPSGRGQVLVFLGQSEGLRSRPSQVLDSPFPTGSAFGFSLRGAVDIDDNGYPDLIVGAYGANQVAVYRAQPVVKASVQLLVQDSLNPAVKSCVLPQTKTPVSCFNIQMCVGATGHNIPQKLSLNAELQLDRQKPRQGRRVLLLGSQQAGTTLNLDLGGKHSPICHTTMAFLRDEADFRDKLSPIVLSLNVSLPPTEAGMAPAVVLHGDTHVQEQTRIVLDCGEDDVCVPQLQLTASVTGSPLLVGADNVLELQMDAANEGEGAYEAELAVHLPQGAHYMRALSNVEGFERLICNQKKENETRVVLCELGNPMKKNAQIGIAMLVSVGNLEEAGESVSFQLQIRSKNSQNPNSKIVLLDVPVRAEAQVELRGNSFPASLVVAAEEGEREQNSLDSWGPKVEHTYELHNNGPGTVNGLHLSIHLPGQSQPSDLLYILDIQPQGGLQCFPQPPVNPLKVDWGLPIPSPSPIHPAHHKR
T1 sequence (P08514 891-1039 limits assumed): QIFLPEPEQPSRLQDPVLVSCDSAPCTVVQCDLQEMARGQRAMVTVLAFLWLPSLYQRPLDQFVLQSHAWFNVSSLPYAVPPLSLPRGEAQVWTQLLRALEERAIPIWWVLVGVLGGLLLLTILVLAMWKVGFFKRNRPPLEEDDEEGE

In the case of `C[C@@H](CC(=O)O)N1CC(=O)N(C(C)(C)C)c2c(Cl)cc(C#Cc3ccc(C(=N)N)cc3)cc2C1=O` [(S)-3-[1-tert-Butyl-7-(4-carbamimidoyl-phenylethynyl)-9-chloro-2,5-dioxo-1,2,3,5-tetrahydro-benzo[e][1,4]diazepin-4-yl]-butyric acid], the IC50 in test [1] turned out to be 34 nM; in test [2], 60 nM.

In the case of `C[C@H](CC(=O)O)N1CC(=O)N(C(C)(C)C)c2c(Cl)cc(C#Cc3ccc(C(=N)N)cc3)cc2C1=O` [(R)-3-[1-tert-Butyl-7-(4-carbamimidoyl-phenylethynyl)-9-chloro-2,5-dioxo-1,2,3,5-tetrahydro-benzo[e][1,4]diazepin-4-yl]-butyric acid], the IC50 in test [1] is 1300 nM.

For the molecule `C[C@@H](CC(=O)O)N1CC(=O)N(C)c2ccc(C#Cc3ccc(C(=N)N)cc3)cc2C1=O` [(S)-3-[7-(4-Carbamimidoyl-phenylethynyl)-1-methyl-2,5-dioxo-1,2,3,5-tetrahydro-benzo[e][1,4]diazepin-4-yl]-butyric acid], the IC50 came out at 78 nM in test [1] and 138 nM in test [2].

As to `C[C@@H](CC(=O)O)N1CC(=O)N(C)c2c(Cl)cc(C#Cc3ccc(C(=N)N)cc3)cc2C1=O` [(S)-3-[7-(4-Carbamimidoyl-phenylethynyl)-9-chloro-1-methyl-2,5-dioxo-1,2,3,5-tetrahydro-benzo[e][1,4]diazepin-4-yl]-butyric acid], the 50% inhibitory concentration (IC50) was found to be 159 nM in test [1] and 313 nM in test [2].

Take `CN1C(=O)CN(CCC(=O)O)C(=O)c2cc(C#Cc3ccc(C(=N)N)cc3)ccc21` [3-[7-(4-Carbamimidoyl-phenylethynyl)-1-methyl-2,5-dioxo-1,2,3,5-tetrahydro-benzo[e][1,4]diazepin-4-yl]-propionic acid(G6249)]: the 50% inhibitory concentration (IC50) in test [2] turned out to be 213 nM.

On to `C[C@H](CC(=O)O)N1CC(=O)N(C)c2ccc(C#Cc3ccc(C(=N)N)cc3)cc2C1=O` [(R)-3-[7-(4-Carbamimidoyl-phenylethynyl)-1-methyl-2,5-dioxo-1,2,3,5-tetrahydro-benzo[e][1,4]diazepin-4-yl]-butyric acid], for which the IC50 in test [1] stood at 820 nM.

`C[C@@H](CC(=O)O)N1CC(=O)N(C(C)(C)C)c2ccc(C#Cc3ccc(C(=N)N)cc3)cc2C1=O` [(S)-3-[1-tert-Butyl-7-(4-carbamimidoyl-phenylethynyl)-2,5-dioxo-1,2,3,5-tetrahydro-benzo[e][1,4]diazepin-4-yl]-butyric acid] returned an IC50 in test [1] of 92 nM. Against the preceding molecule, the IC50 is about 8.9-fold lower.

As a reminder, the IC50 is the midpoint of a concentration-inhibition curve. Read a low IC50 as greater potency in that assay.
